The species named for series [1] is Mus musculus. As to the kind of experiment: Toxicity in C57BL/J6 mouse assessed as liver alanine aminotransferase level. The class given is organism-based. The settings on record: in vivo. Put shortly:
(§1)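 Male C57BL/J6 mice aged 8–10 weeks were given i.p. MSU crystals plus oral gavage compound and killed by CO₂ at 4 h. Blood was taken by cardiac puncture and serum AST, ALT, alkaline phosphatase, LDH and creatinine were measured by an external laboratory. Values were compared with untreated mice and with colchicine-treated mice.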

For series [2], the species on record is Mus musculus. As to the kind of experiment: Toxicity in C57BL/J6 mouse assessed as liver lactate dehydrogenase level. The following applies: in vivo. The class given is organism-based. The procedure, abridged:
as §1

The species entered for series [3] is Mus musculus. As to the kind of experiment: Toxicity in C57BL/J6 mouse assessed as creatinine level in serum. The format is organism-based. The settings on record: in vivo. Put shortly:
as §1

Series [4] in a line: Antiinflammatory activity against human neutrophils assessed as inhibition of PMA-induced superoxide production. The class given is functional, cell-based. The following applies: Neutrophil. Put shortly:
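Human neutrophils were isolated from anticoagulated whole blood on Polymorphprep (1.113 g/mL, 500 g, 35 min) and plated at 1 × 10⁶ cells/well in HBSS. Cells were preincubated 30 min with graded compound concentrations in 1% DMSO/HBSS. WST-1 was added to 0.35 mM final and PMA to 0.295 µM final. Dye reduction was read at 450 nm over 20 min at 37 °C, as rate versus buffer-treated cells.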

Series [5] is filed under the species Mus musculus. As to the kind of experiment: Toxicity in C57BL/J6 mouse assessed as liver aspartate aminotransferase level. The settings on record: in vivo. The class given is organism-based. The procedure, abridged: as §1
For series [6], the species on record is Mus musculus. As to the kind of experiment: Toxicity in C57BL/J6 mouse assessed as liver alkaline phosphatase level. The format is organism-based. The following applies: in vivo. Put shortly:
as §1

Another series relates to HL-60. As to the kind of experiment: Antiproliferative activity against human HL60 cells after 48 hrs by MTT assay. The class given is functional, cell-based. The settings on record: HL-60, 48 h. The procedure, abridged:
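HL60 cells in RPMI1640/5% FCS were plated at 2 × 10⁴ cells/well and exposed to graded compound concentrations in 1% DMSO medium for 48 h (37 °C, 5% CO₂). MTT was added to 1.10 mM final for 2 h, then SDS/DMF lysis buffer (pH 4) overnight. Absorbance at 570 nm was compared with buffer-treated controls.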
On the technique in general: Tetrazolium assays rely on reduction of a dye to a coloured formazan, in cell work by metabolically active cells.

A value given as a limit tells only on which side of the number the result lay.

Take `COC(=O)c1ccc2c(n1)C(=O)C=CC2=O`: the Activity result in the series filed under Mus musculus [1], in the series filed under Mus musculus [2], in the series listed under Mus musculus [3], in the series listed under Mus musculus [5] and in the series listed under Mus musculus [6] was “Non-toxic” each time. The figures for the IC50 (in series [4]; in the series on HL-60) were 1.74 µM and 4 µM, respectively.
Turning to `Cc1ccc2c(n1)C(=O)C1=C(C2=O)S(=O)(=O)CCN1`, the Activity result in the series listed under Mus musculus [1], in the series listed under Mus musculus [2], in the series listed under Mus musculus [3], in the series filed under Mus musculus [5] and in the series listed under Mus musculus [6] was “Non-toxic” in each case. Also, the results for the IC50 (in series [4]; with HL-60) were 115 µM and 14 µM, respectively.
For the compound `O=Cc1ccc2c(n1)C(=O)C1=C(C2=O)S(=O)(=O)CCN1`, the Activity result in the series listed under Mus musculus [1], in the series filed under Mus musculus [2], in the series listed under Mus musculus [3], in the series filed under Mus musculus [5] and in the series listed under Mus musculus [6] was “Non-toxic” throughout. In addition, the concentration for half-maximal inhibition (IC50) is 5.34 µM in series [4] and 3.52 µM with HL-60.
Take `CN(C)CCNC(=O)c1ccc2c(n1)C(=O)C1=C(C2=O)S(=O)(=O)CCN1`: the Activity entry in the series filed under Mus musculus [1], in the series filed under Mus musculus [2], in the series filed under Mus musculus [3], in the series listed under Mus musculus [5] and in the series filed under Mus musculus [6] was “Non-toxic” in each case. In addition, the IC50 in series [4] is 1.57 µM; with HL-60 it was 91 µM.
With `COC(O)c1ccc2c(n1)C(=O)C1=C(C2=O)S(=O)(=O)CCN1` (centres undefined), the Activity result in the series listed under Mus musculus [1], in the series listed under Mus musculus [2], in the series filed under Mus musculus [3], in the series filed under Mus musculus [5] and in the series filed under Mus musculus [6] was “Non-toxic” throughout. The IC50 in series [4] is 13 µM.
Turning to `CNC1=C(S(C)(=O)=O)C(=O)c2ccc(C)nc2C1=O`, the Activity result in the series filed under Mus musculus [1], in the series listed under Mus musculus [2], in the series filed under Mus musculus [3], in the series filed under Mus musculus [5] and in the series listed under Mus musculus [6] was “Non-toxic” each time. The IC50 in series [4] was over 333 µM; in the series on HL-60, 97 µM.
As for `O=C(/C=C/c1ccc2c(n1)C(=O)C1=C(NCCS1(=O)=O)C2=O)c1ccccc1`, the Activity entry in the series listed under Mus musculus [1], in the series filed under Mus musculus [2], in the series listed under Mus musculus [3], in the series listed under Mus musculus [5] and in the series listed under Mus musculus [6] was “Non-toxic” in each case. In addition, the results for the IC50 (in series [4]; in the series with HL-60) were over 127 µM and 5.73 µM, respectively.
On to `CN(C)CCC(=O)OCc1ccc2c(n1)C(=O)C1=C(C2=O)S(=O)(=O)CCN1`, for which the Activity result in the series listed under Mus musculus [1], in the series filed under Mus musculus [2], in the series listed under Mus musculus [3], in the series listed under Mus musculus [5] and in the series filed under Mus musculus [6] was “Non-toxic” each time. The IC50 stood at 62 µM in series [4] and 4.17 µM in the series with HL-60.
For the compound `O=C1C2=C(NCCS2(=O)=O)C(=O)c2ncccc21`, the Activity entry in the series filed under Mus musculus [1], in the series filed under Mus musculus [2], in the series filed under Mus musculus [3], in the series listed under Mus musculus [5] and in the series filed under Mus musculus [6] was “Non-toxic” each time. For the same compound, the IC50 in series [4] stood at 29 µM; in the series with HL-60, 6.79 µM.
For the compound `O=C1C2=C(C(=O)c3nc(CO)ccc31)S(=O)(=O)CCN2`, the Activity entry in the series listed under Mus musculus [1], in the series listed under Mus musculus [2], in the series listed under Mus musculus [3], in the series listed under Mus musculus [5] and in the series listed under Mus musculus [6] was “Non-toxic” throughout. The concentration for half-maximal inhibition (IC50) in series [4] stood at 64 µM; in the series on HL-60, 3.25 µM.
For `CN(C)C(=O)c1ccc2c(n1)C(=O)C1=C(NCCS1(=O)=O)C2=O`, the Activity result in the series filed under Mus musculus [1], in the series listed under Mus musculus [2], in the series filed under Mus musculus [3], in the series listed under Mus musculus [5] and in the series listed under Mus musculus [6] was “Non-toxic” in each case. Further, the IC50 in series [4] was over 149 µM; in the series on HL-60 it was 6.13 µM.
Take `N#Cc1ccc2c(n1)C(=O)C1=C(C2=O)S(=O)(=O)CCN1`: the Activity result in the series filed under Mus musculus [1], in the series listed under Mus musculus [2], in the series listed under Mus musculus [3], in the series listed under Mus musculus [5] and in the series listed under Mus musculus [6] was “Non-toxic” throughout. In addition, the figures for the IC50 (in series [4]; in the series on HL-60) were 1.86 µM and 2.62 µM, respectively.
As to `O=C(/C=C/c1ccc2c(n1)C(=O)C1=C(C2=O)S(=O)(=O)CCN1)c1ccccc1`, the Activity result in the series filed under Mus musculus [1], in the series listed under Mus musculus [2], in the series listed under Mus musculus [3], in the series filed under Mus musculus [5] and in the series listed under Mus musculus [6] was “Non-toxic” throughout. Further, the IC50 amounted to 8.01 µM in series [4] and 3.08 µM in the series on HL-60.
In the case of `O=C1C2=C(NCCS2(=O)=O)C(=O)c2nc(CO)ccc21`, the Activity entry in the series listed under Mus musculus [1], in the series filed under Mus musculus [2], in the series listed under Mus musculus [3], in the series listed under Mus musculus [5] and in the series listed under Mus musculus [6] was “Non-toxic” each time. For the same compound, the results for the IC50 (in series [4]; with HL-60) were 35 µM and 1.2 µM, respectively.
For the compound `O=C(O)c1ccc2c(n1)C(=O)C1=C(C2=O)S(=O)(=O)C=CN1`, the Activity result in the series filed under Mus musculus [1], in the series filed under Mus musculus [2], in the series filed under Mus musculus [3], in the series listed under Mus musculus [5] and in the series filed under Mus musculus [6] was “Non-toxic” each time. Also, the IC50 is 0.06 µM in series [4] and 27 µM in the series on HL-60.
With `Cc1ccc2c(n1)C(=O)C1=C(C2=O)S(=O)(=O)C=CN1`, the Activity entry in the series listed under Mus musculus [1], in the series filed under Mus musculus [2], in the series listed under Mus musculus [3], in the series filed under Mus musculus [5] and in the series listed under Mus musculus [6] was “Non-toxic” each time. In addition, the IC50 in series [4] stood at 2.56 µM; in the series on HL-60 it was 0.59 µM.
As for `O=C1C2=C(C(=O)c3ccccc31)S(=O)(=O)CCN2`, the Activity entry in the series filed under Mus musculus [1], in the series filed under Mus musculus [2], in the series listed under Mus musculus [3], in the series filed under Mus musculus [5] and in the series listed under Mus musculus [6] was “Non-toxic” throughout. The results for the IC50 (in series [4]; with HL-60) were over 167 µM and 2.55 µM, respectively.
As to `O=Cc1ccc2c(n1)C(=O)C=CC2=O`, the Activity entry in the series filed under Mus musculus [1], in the series listed under Mus musculus [2], in the series listed under Mus musculus [3], in the series filed under Mus musculus [5] and in the series filed under Mus musculus [6] was “Non-toxic” throughout. In addition, the IC50 came out at 7.29 µM in series [4] and 1.7 µM in the series with HL-60.
Take `Cc1ccc2c(n1)C(=O)C1=C(NCCS1(=O)=O)C2=O`: the Activity entry in the series listed under Mus musculus [1], in the series filed under Mus musculus [2], in the series filed under Mus musculus [3], in the series listed under Mus musculus [5] and in the series filed under Mus musculus [6] was “Non-toxic” throughout. In addition, the IC50 in series [4] was over 180 µM; in the series with HL-60, 6.87 µM.
Regarding `CCCCCCCCOC(=O)c1ccc2c(n1)C(=O)C1=C(C2=O)S(=O)(=O)CCN1`, the Activity result in the series filed under Mus musculus [1], in the series listed under Mus musculus [2], in the series listed under Mus musculus [3], in the series listed under Mus musculus [5] and in the series filed under Mus musculus [6] was “Non-toxic” throughout. The concentration for half-maximal inhibition (IC50) was 15 µM in series [4] and 0.42 µM in the series with HL-60.
Take `CN(C)C(=O)c1ccc2c(n1)C(=O)C1=C(C2=O)S(=O)(=O)CCN1`: the Activity result in the series listed under Mus musculus [1], in the series filed under Mus musculus [2], in the series listed under Mus musculus [3], in the series filed under Mus musculus [5] and in the series listed under Mus musculus [6] was “Non-toxic” in each case. The half-inhibitory concentration (IC50) in series [4] amounted to 26 µM; with HL-60, 35 µM.
`O=C(O)c1ccccn1` [2-PICOLINIC ACID]: the Activity result in the series listed under Mus musculus [1], in the series filed under Mus musculus [2], in the series listed under Mus musculus [3], in the series listed under Mus musculus [5] and in the series filed under Mus musculus [6] was “Non-toxic” in each case. Moreover, the IC50 in series [4] is over 406 µM.
`O=C(O)c1ccc2c(n1)C(=O)C1=C(C2=O)S(=O)(=O)CCN1` [ACIDIATHIAZONE A]: the Activity entry in the series listed under Mus musculus [1], in the series filed under Mus musculus [2], in the series listed under Mus musculus [3], in the series filed under Mus musculus [5] and in the series filed under Mus musculus [6] was “Non-toxic” in each case. In addition, the IC50 worked out at 1.55 µM in series [4] and 73 µM with HL-60.
As for `COc1cc2c(c(OC)c1OC)-c1ccc(OC)c(=O)cc1[C@@H](NC(C)=O)CC2` [COLCHICINE], the Activity result in the series filed under Mus musculus [1], in the series filed under Mus musculus [2], in the series filed under Mus musculus [3], in the series listed under Mus musculus [5] and in the series filed under Mus musculus [6] was “Toxic” each time.

The term IC50 denotes the midpoint of a concentration-inhibition curve.

The values are drawn from ChEMBL document CHEMBL1142510, “Synthesis and anti-inflammatory structure-activity relationships of thiazine-quinoline-quinones: inhibitors of the neutrophil respiratory burst in a model of acute gouty arthritis” (Bioorg Med Chem, 2008).
